The text below walks through data of ChEMBL document CHEMBL4811246, “New organoselenides (NSAIDs-Se derivatives) as potential anticancer agents: Synthesis, biological evaluation and in silico calculations” (Eur J Med Chem, 2021).

Broadly, the inhibition is the drop in the measured response relative to a control, in per cent. Usually IC50 stands for the concentration that gives 50% inhibition.

Activity calls are given as the source filed them. No cut-off for these calls is given here.

The nature of experiment [1]: Antioxidant activity assessed as DPPH radical scavenging activity incubated for 30 mins under dark condition relative to vitamin C. Format: functional. On the technique in general: The DPPH test is a chemical assay of radical scavenging.
Experiment [2] is described as follows: Antioxidant activity assessed as DPPH radical scavenging activity incubated for 30 mins under dark condition relative to control. It counts as functional. Set-up: concentration or dose not given beside the values. The method, boiled down:
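DPPH radical scavenging: test samples at a range of concentrations mixed with DPPH solution and held 30 min in the dark, then absorbance read at 517 nm. Ascorbic acid and ebselen served as positive controls and DMSO as negative control. % activity = [(control A − sample A)/control A] × 100. Mean ± SD of three independent experiments.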

For experiment [3], the system named is MCF7. Briefly: Cytotoxicity against human MCF7 cells assessed as reduction in cell viability measured upto 72 hrs by MTT assay. The note with it: MCF7, 72 h. Format: functional, cell-based. The method, boiled down: (§1)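 ATCC cells grown in RPMI 1640 with 10% FBS and penicillin/streptomycin at 37 °C, 5% CO2. Cells seeded at 1×10^4 per well and allowed 24 h to attach, then exposed to graded compound concentrations for 24, 48 and 72 h, DMSO kept below 1.25%. MTT added 3 h before the end, formazan dissolved in DMSO, OD read at 570 nm. IC50 from viability, three repetitions, mean ± SD.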
Background: Formazan colour is commonly taken as a measure of viable cells.

The test system of experiment [4] is Caco-2. Nature of the experiment: Cytotoxicity against human Caco2 cells assessed as reduction in cell viability measured upto 72 hrs by MTT assay. Format: functional, cell-based. The note with it: Caco-2, 72 h. The procedure, abridged: as §1
Experiment [5] relates to PC-3. Briefly: Cytotoxicity against human PC-3 cells assessed as reduction in cell viability measured upto 72 hrs by MTT assay. It counts as functional, cell-based. To be noted: PC-3, 72 h. The procedure, abridged: as §1
Experiment [6] is described as follows: Antioxidant activity assessed as bleomycin-Fe2+-induced DNA degradation by measuring absorbance at 0.1 mg/ml after 1 hr. Format: functional. Also noted: unit not given here. The method, boiled down: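 Stopped with EDTA, then TBA (1% w/v) and HCl (25% v/v) added and heated 80 °C for 30 min. After cooling on ice, DNA damage read as absorbance increase at 532 nm. L-ascorbic acid positive control.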

Experiment [7] concerns BGC-823. Nature of the experiment: Cytotoxicity against human BGC-823 cells assessed as reduction in cell viability measured upto 72 hrs by MTT assay. To be noted: BGC-823, 72 h. It counts as functional, cell-based. The procedure, abridged: as §1
Experiment [8] concerns BGC-823. Nature of the experiment: Induction of apoptosis in human BGC-823 cells assessed as down regulation of Bcl-2 protein expression at IC50 after 48 hrs by ELISA. It counts as functional, cell-based. The procedure, abridged: (§2)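 Cells harvested with trypsin and lysed by freeze-thaw in liquid nitrogen, then total protein isolated. Bcl-2 and IL-2 quantified by ELISA, read at 450 nm.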
On the technique in general: ELISA stands for enzyme-linked immunosorbent assay.

Experiment [9] has as its system BGC-823. Nature of the experiment: Induction of apoptosis in human BGC-823 cells assessed as upregulation of IL-2 protein expression at IC50 after 48 hrs by ELISA. Format: functional, cell-based. The method, boiled down: as §2
In experiment [10] the test system is BGC-823. Briefly: Induction of apoptosis in human BGC-823 cells assessed as upregulation of caspase-3 protein expression at IC50 after 48 hrs by ELISA. It counts as functional, cell-based.
Experiment [11] can be described thus: Antioxidant activity assessed as GPx-like activity by measuring oxidation of NADPH to NADP+ by NADPH-reductase coupled assay. It counts as functional. The procedure, abridged:
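NADPH/glutathione reductase coupled GPx-like assay: 50 mM phosphate buffer with 0.1% Triton X-100, NADPH reagent containing GSH, glutathione reductase and NADPH, and compound (0.01 ml of 41 mM). Reaction started with H2O2 (0.8 mM), and A340 decrease followed over 3 min to give ΔA/min. Values background-corrected for the H2O2 plus GSH reaction. Ebselen positive control.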

Turning to `N#C[Se]CCCOC(=O)c1ccccc1Nc1cccc(C(F)(F)F)c1`, in experiment [1], the fold change (FC) was found to be 0.5. In addition, in [2], the inhibition was determined as 51.5%. The IC50 amounted to 14.2 µM in experiment [3], 8.4 µM in [4], 7.5 µM in experiment [5] and 13.7 µM in experiment [7]. Moreover, in experiment [6], the Activity was determined as 76.1.

On to `O=c1[nH]cc(F)c(=O)[nH]1` [FLUOROURACIL], for which the IC50 is 7.8 µM in experiment [4], 9.5 µM in [5] and 15.4 µM in experiment [7].

As for `CC(C)Cc1ccc(C(C)C(=O)O)cc1` (stereo not given) [IBUPROFEN], the IC50 in experiment [3], in experiment [4], in experiment [5] and in experiment [7] was > 50 µM in each case.

For `COc1ccc2c(c1)c(CC(=O)OCCC[Se]C#N)c(C)n2C(=O)c1ccc(Cl)cc1`, the fold change (FC) in experiment [1] is 0.4. Besides, in experiment [2], the inhibition was 44.3%. Further, the IC50 in experiment [3] was found to be 29.3 µM; in experiment [4], 32.4 µM; in experiment [5] it was 21.8 µM; in experiment [7], 35.5 µM. Also, in experiment [6], the Activity turned out to be 72.4.

Regarding `Cc1cccc(Nc2ccccc2C(=O)OCCC[Se]C(F)(F)F)c1C`, the fold change (FC) in [1] stood at 0.3. In addition, the inhibition in [2] came out at 23.3%. Moreover, the half-maximal inhibitory concentration (IC50) came out at 8.5 µM in [3], 13.3 µM in [4], 24.5 µM in experiment [5] and 19.6 µM in experiment [7]. Moreover, the Activity in experiment [6] stood at 77.6.

Regarding `CC(=O)Oc1ccccc1C(=O)OCCC[Se]C#N`, the fold change (FC) in [1] was 0.3. In experiment [2], the inhibition turned out to be 27.3%. The concentration for half-maximal inhibition (IC50) came to 8.9 µM in experiment [3], 14.5 µM in experiment [4], 11.2 µM in [5] and 17.3 µM in experiment [7]. In addition, the Activity in [6] came to 78.3.

Regarding `CC(=O)Oc1ccccc1C(=O)O` [ASPIRIN], the concentration for half-maximal inhibition (IC50) in experiment [3], in [4], in [5] and in experiment [7] was > 50 µM in each case.

For `CC(C(=O)OCCC[Se]C(F)(F)F)c1ccc(-c2ccccc2)c(F)c1` (stereo not given), the fold change (FC) in [1] worked out at 0.8. The inhibition in experiment [2] is 73.5%. The IC50 in experiment [3] was found to be 2.7 µM; in experiment [4], 4.5 µM; in experiment [5], 3.3 µM; in experiment [7], 2.5 µM. Further, the result in experiment [8], in experiment [9] and in experiment [10] was Active. Also, the Activity in experiment [6] turned out to be 119.

As to `CC(C)Cc1ccc(C(C)C(=O)OCCC[Se]C(F)(F)F)cc1` (stereo not given), in experiment [1], the fold change (FC) was found to be 0.5. In addition, the inhibition in experiment [2] came out at 48.5%. For the same molecule, the half-inhibitory concentration (IC50) amounted to 9.9 µM in experiment [3], 9.5 µM in experiment [4], 10.4 µM in [5] and 14.3 µM in [7]. Further, the result in [11] was Active. Further, the Activity in [6] stood at 95.7.

`CC(C(=O)OCCC[Se]C#N)c1ccc(-c2ccccc2)c(F)c1` (stereo not given): the inhibition in experiment [2] turned out to be 17.2%. In addition, the IC50 is 22.4 µM in [3], 27.5 µM in experiment [4], 19.7 µM in [5] and 29.4 µM in [7]. The Activity in experiment [6] was 86.5.

For the molecule `CC1=C(CC(=O)OCCC[Se]C(F)(F)F)c2cc(F)ccc2/C1=C\c1ccc([S+](C)[O-])cc1` (stereo not given), the fold change (FC) in experiment [1] was determined as 0.5. Also, the inhibition in [2] worked out at 44.9%. In addition, the half-inhibitory concentration (IC50) came to 19.6 µM in experiment [3], 16.4 µM in experiment [4], 11.6 µM in experiment [5] and 14.4 µM in [7]. Also, the result in experiment [11] was Active. The Activity in experiment [6] came to 73.7.

With `COc1ccc2c(c1)c(CC(=O)OCCC[Se]C(F)(F)F)c(C)n2C(=O)c1ccc(Cl)cc1`, in experiment [1], the fold change (FC) worked out at 0.4. Besides, the inhibition in experiment [2] was found to be 36.6%. The concentration for half-maximal inhibition (IC50) turned out to be 9.3 µM in experiment [3], 10.5 µM in [4], 7.8 µM in experiment [5] and 7.3 µM in experiment [7]. Besides, the Activity in experiment [6] worked out at 62.6.

As to `COc1ccc2cc(C(C)C(=O)OCCC[Se]C(F)(F)F)ccc2c1` (stereo not given), in experiment [2], the inhibition amounted to 37%. Also, the IC50 in [3] was found to be 12.4 µM; in experiment [4] it was 16.3 µM; in experiment [5], 18.4 µM; in experiment [7] it was 10.8 µM. The Activity in experiment [6] was determined as 91.4.

On to `COc1ccc2cc([C@H](C)C(=O)O)ccc2c1` [NAPROXEN], for which the half-maximal inhibitory concentration (IC50) in experiment [3], in experiment [4], in experiment [5] and in experiment [7] was > 50 µM each time.

Take `CCc1cccc2c3c([nH]c12)C(CC)(CC(=O)OCCC[Se]C#N)OCC3` (stereo not given): the fold change (FC) in experiment [1] is 0.3. Moreover, the inhibition in experiment [2] is 30.4%. Further, the IC50 in experiment [3] amounted to 14.4 µM; in [4], 11.5 µM; in experiment [5], 31.4 µM; in experiment [7] it was 21.4 µM. Further, in [6], the Activity stood at 69.4.

`O=C1O[C@H]([C@@H](O)CO)C(O)=C1O`: the fold change (FC) in experiment [1] was 1. For the same molecule, the inhibition in experiment [2] stood at 96.4%. Moreover, the Activity in experiment [6] amounted to 297.

`CC(C)Cc1ccc(C(C)C(=O)OCCC[Se]C#N)cc1` (stereo not given): the fold change (FC) in experiment [1] came out at 0.3. The inhibition in [2] came to 31.2%. Besides, the 50% inhibitory concentration (IC50) in experiment [3] was 19.5 µM; in experiment [4], 14.5 µM; in experiment [5], 22.5 µM; in experiment [7] it was 24.5 µM. The Activity in experiment [6] worked out at 60.3.

On to `COc1ccc2cc(C(C)C(=O)OCCC[Se]C#N)ccc2c1` (stereo not given), for which, in experiment [2], the inhibition was found to be 24.6%. The half-maximal inhibitory concentration (IC50) came to 32.8 µM in experiment [3], 21.5 µM in [4], 22 µM in experiment [5] and 17.3 µM in [7]. In addition, the Activity in experiment [6] amounted to 81.6.

Regarding `CC(C(=O)OCCC[Se]C#N)c1cccc(C(=O)c2ccccc2)c1` (stereo not given), in [2], the inhibition is 57.1%. Further, the IC50 was found to be 8.3 µM in [3], 19.7 µM in experiment [4], 12.6 µM in experiment [5] and 12.6 µM in experiment [7]. Further, the outcome in experiment [11] was Active. The Activity in experiment [6] came to 67.6.

Turning to `CC(C(=O)OCCC[Se]C(F)(F)F)c1cccc(C(=O)c2ccccc2)c1` (stereo not given), the fold change (FC) in experiment [1] was 0.7. In addition, the inhibition in experiment [2] amounted to 66.3%. Further, the IC50 in experiment [3] turned out to be 6.5 µM; in [4], 9.5 µM; in [5] it was 8.8 µM; in experiment [7], 4.8 µM. Moreover, the result in experiment [8], in experiment [9], in experiment [11] and in experiment [10] was Active. For the same molecule, the Activity in [6] stood at 128.

Consider `CCc1cccc2c3c([nH]c12)C(CC)(CC(=O)OCCC[Se]C(F)(F)F)OCC3` (stereo not given), for which the fold change (FC) in experiment [1] was 0.4. Also, in [2], the inhibition stood at 41.4%. The half-maximal inhibitory concentration (IC50) in experiment [3] came out at 8.7 µM; in experiment [4], 10.4 µM; in [5], 19.7 µM; in [7], 18.5 µM. The result in experiment [11] was Active. The Activity in experiment [6] is 86.4.

For `CC1=C(CC(=O)OCCC[Se]C#N)c2cc(F)ccc2/C1=C\c1ccc([S+](C)[O-])cc1` (stereo not given), the fold change (FC) in experiment [1] turned out to be 0.5. Also, in experiment [2], the inhibition was determined as 45.7%. For the same molecule, the 50% inhibitory concentration (IC50) amounted to 31.3 µM in experiment [3], 28.6 µM in experiment [4], 22.3 µM in experiment [5] and 17.5 µM in experiment [7]. For the same molecule, the outcome in experiment [11] was Active. In experiment [6], the Activity was found to be 91.3.

For the molecule `O=C(OCCC[Se]C(F)(F)F)c1ccccc1Nc1cccc(C(F)(F)F)c1`, the fold change (FC) in experiment [1] came out at 0.7. In addition, in experiment [2], the inhibition worked out at 68.6%. In addition, the IC50 in experiment [3] came out at 4.2 µM; in [4], 3.5 µM; in [5], 5.8 µM; in experiment [7], 2.7 µM. Besides, the result in [8], in experiment [9] and in experiment [10] was Active. Further, the Activity in experiment [6] amounted to 115.
